We go through four compounds from publication PMC6648853 (ACS Omega, 2019).

Where two headings read alike, the source gives them in different places. Marks after values point to notes of the source that are not given here. Some results are limits rather than exact numbers.

In one data set the test system is NCI-H460. The data set is described as follows: MTT assay, NCI-H460. It counts as cell-based, human. Particulars: for GI50: Homo sapiens, NCI-H460, 72 h, read-out: GI50 (50% cell growth inhibition). Summed up: (§1)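 Cells were grown in RPMI 1640 with 10% FBS and penicillin–streptomycin at 37 °C in 5% CO2. The P-gp-overexpressing NCI-H460/R line was derived from NCI-H460 by stepwise doxorubicin (5–100 nM, 3 months). Test compound (2.5–50 μM) ran 72 h, then MTT (1 mg/mL) 4 h at 37 °C. Formazan was dissolved in DMSO and read at 540 nm. Viability was relative to untreated cells, giving GI50. At least two independent experiments were run in triplicate. Paclitaxel served as positive control.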

A further data set deals with NCI-H460/R. The experiment in a line: MTT assay, NCI-H460/R. Particulars: Homo sapiens, NCI-H460, 72 h, read-out: GI50 (50% cell growth inhibition). It counts as cell-based. Summed up: as §1
The test system of data set [1] is MCR-5. The data set is described as follows: MTT assay, MCR-5 normal lung cells. It counts as cell-based. Particulars: Homo sapiens, MCR5, 72 h, read-out: GI50 (50% cell growth inhibition). Summed up: as §1
The test system of the next data set is MDA-MB-231. The experiment in a line: sulfurhodamine B. It counts as cell-based. The note with it: Homo sapiens, MDA-MB-231, 48 h, read-out: GI50 (50% cell growth inhibition). The method, boiled down: (§2)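 Cells were kept at 37 °C in 5% CO2 with 10% FBS and penicillin–streptomycin. MDA-MB-231 were grown in DMEM, the others in RPMI 1640. Cells were seeded at 5.0 × 10^3/well and left 24 h before serial dilutions of test compound (1.85–150 μM) for 48 h. Cells were fixed with 10% TCA, stained with 0.4% SRB and washed with 1% acetic acid. Bound dye was dissolved in 10 mM Tris (pH 10.5) and read at 510 nm. Doxorubicin served as positive control.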

Another data set relates to MCF-7. The experiment in a line: sulfurhodamine B. Particulars: Homo sapiens, MCF7, 48 h, read-out: GI50 (50% cell growth inhibition). It counts as cell-based. The method, boiled down:
as §2

A further data set deals with HCT116. The experiment in a line: sulfurhodamine B. It counts as cell-based. Particulars: Homo sapiens, HCT-116, 48 h, read-out: GI50 (50% cell growth inhibition). The method, boiled down: as §2
The next data set relates to AGS. Particulars: read-out: cytotoxicity class (GI50), gastric; cited from earlier work.
A further data set concerns HL-60. The note with it: read-out: cytotoxicity class (GI50); HL-60, leukemia/lymphoma; cited from earlier work.
Another data set concerns Molt-3. Particulars: read-out: cytotoxicity class (GI50); Molt-3, leukemia/lymphoma; cited from earlier work.
A further data set relates to MEL-1. The note with it: read-out: cytotoxicity class (GI50); MEL-1, leukemia/lymphoma; cited from earlier work.
A further data set has as its system MV-3. The note with it: read-out: cytotoxicity class (GI50); cited from earlier work.
The subject of a further data set is PaCa-2. Particulars: read-out: cytotoxicity class (GI50); cited from earlier work.
For data set [2], the system named is MCR-5. Particulars: read-out: cytotoxicity class (GI50); cited from earlier work.

As for `CC(=O)O[C@H]1C(=O)[C@@]2(C)[C@H]([C@H](OC(=O)c3ccccc3)[C@]3(O)C[C@H](OC(=O)[C@H](O)[C@@H](NC(=O)c4ccccc4)c4ccccc4)C(C)=C1C3(C)C)[C@]1(OC(C)=O)CO[C@@H]1C[C@@H]2O` [PCX, Paclitaxel], the figures for the GI50 with NCI-H460, in the data set with NCI-H460/R and in the data set on MCR-5 [1] were 0.6 nM, 117 nM and 523 nM, respectively. Further, the “Selectivity index, SI = GI50(MCR-5)/GI50(NCI-H460)” value in the data set on NCI-H460 (MCR-5 vs NCI-H460, MTT assay) is “PCX 872***”.
As for `COc1cccc2c1C(=O)c1c(O)c3c(c(O)c1C2=O)C[C@@](O)(C(=O)CO)C[C@@H]3O[C@H]1C[C@H](N)[C@H](O)[C@H](C)O1` [DOX, Doxorubicin], the results for the GI50 with MDA-MB-231, in the data set on MCF-7 and in the data set with HCT116 were 72 nM, 160 nM and 125 nM, respectively.
Take `CC(C)C1=C(O)C(=O)C2=C(CC[C@H]3C(C)(C)CCC[C@]23C)C1=O` [R1 = H, R2 = H, R3 = OH, royleanone]: the GI50 in the data set on AGS is > 30 µM; with HL-60 it was > 30 µM; in the data set with Molt-3, 10 to 30 µM; with MEL-1, > 30 µM; in the data set with MV-3, > 30 µM; in the data set with PaCa-2, > 30 µM. Moreover, the GI50 in the data set with MCR-5 [2] was 10 to 30 µM.
On to `O=C(/C=C/c1ccc(O)c(O)c1)O[C@H](Cc1ccc(O)c(O)c1)C(=O)O` [(1), rosmarinic acid], for which the GI50 in the data set with MDA-MB-231, with NCI-H460, in the data set with NCI-H460/R and in the data set on MCR-5 [1] was > 100000 nM throughout.
